# Results published in ChEMBL document CHEMBL5380855, “Acetyl-Click Screening Platform Identifies Small-Molecule Inhibitors of Histone Acetyltransferase 1 (HAT1)” (J Med Chem, 2023).
# Active and inactive are the calls of the source. The calls are words filed in the database; no cut-off is given here.
# Experiments:
# [1] = target: T1, HAT1/Rbap46 (Homo sapiens) (UniProt Q16576+O14929); experiment: Inhibition of C-terminal FLAG tagged full length human HAT1/Rbap46 transfected in HEK293F cells using histone H4 peptide as substrate and 4-pentynoyl-CoA as cofactor at 100 uM preincubated for 10 mins followed by 4-pentynoyl-CoA addition and measured after 1 hr by amplex red dye based fluorescence analysis relative to control; assay type: cell-based; settings: time 70.0 min
# HAT1/Rbap46 = HAT1/Rbap46 (Homo sapiens, UniProt O14929+Q16576); experiment: Inhibition of C-terminal FLAG tagged full length human HAT1/Rbap46 transfected in HEK293F cells using histone H4 peptide as substrate and 4-pentynoyl-CoA as cofactor preincubated for 10 mins followed by 4-pentynoyl-CoA addition and measured after 1 hr by amplex red dye based fluorescence analysis; assay type: cell-based
# [2] = target: Histone acetyltransferase KAT2B (Homo sapiens) (UniProt Q92831); experiment: Inhibition of human pCAF at 100 uM incubated for 20 mins followed by 3H-Acetyl CoA addition and measured after 30 mins; settings: time 50.0 min
# HCC1806 [3] = experiment: Cytotoxicity against human HCC1806 cells assessed as inhibition of cell growth by resazurin dye based fluorescence analysis; assay type: functional
# In short: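 HCC1806 cells were treated across a range of doses. Growth was read by resazurin reduction to resorufin, with fluorescence at 590 nm.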
# [4] = target: Histone acetyltransferase KAT5 (Homo sapiens, UniProt Q92993); experiment: Inhibition of human KAT5 incubated for 20 mins followed by 3H-Acetyl CoA addition and measured after 30 mins
# [5] = AUClast in CD1 mouse at 100 mg/kg, ip measured after 15 to 4320 mins by LC-MS/MS analysis; assay type: ADME, organism-based; set-up: time lower 15 min, dose 100 mg/kg, time upper 4320 min, route ip; settings: in vivo
# In short: (§1)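 Mice received one intraperitoneal injection at 100 mg/kg. Plasma concentrations of the drug were followed over time, out to 72 h, and PK parameters were derived from the plasma concentration–time profile.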
# Homo sapiens = species: Homo sapiens; experiment: Inhibition of FAD-dependent oxidase (unknown origin)
# [6] = Tmax in CD1 mouse at 100 mg/kg, ip measured after 15 to 4320 mins by LC-MS/MS analysis; assay type: ADME, organism-based; settings: in vivo, time 15-4320 min; in short: as §1
# A549 = experiment: Antitumor activity against human A549 cells xenografted in NSG mouse assessed as reduction in tumor growth at 50 to 100 mg/kg, ip administered once for every 3 days starting from day 13 post tumor implantation by digital caliper method; assay type: functional, organism-based; settings: dose 50-100 mg/kg
# In short: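 A549 cells were implanted in both flanks of NSG mice and tumours were allowed to establish for 13 days. Vehicle or drug (50 or 100 mg/kg) was then injected i.p. once every third day.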
# [7] = Observed apparent volume of distribution during terminal phase in CD1 mouse at 100 mg/kg, ip measured after 15 to 4320 mins by LC-MS/MS analysis; assay type: ADME, organism-based; settings: in vivo, time 15-4320 min, read-out: Vz/F; in short: as §1
# [8] = Terminal elimination half life in CD1 mouse at 100 mg/kg, ip measured after 15 to 4320 mins by LC-MS/MS analysis; assay type: ADME, organism-based; settings: in vivo, time 15-4320 min, read-out: LambdaZ; in short: as §1
# [9] = Cmax in CD1 mouse at 100 mg/kg, ip measured after 72 hrs by LC-MS/MS analysis; assay type: ADME, organism-based; set-up: time 72 hrs, dose 100 mg/kg, route ip; settings: in vivo; in short: as §1
# [10] = Cmax in CD1 mouse at 100 mg/kg, ip measured after 1 hr by LC-MS/MS analysis; assay type: ADME, organism-based; set-up: dose 100 mg/kg, time 1 hrs, route ip; settings: in vivo; in short: as §1
# [11] = Toxicity in mouse assessed as drug tolerance up to 250 mg/kg, ip administered as single dose; assay type: organism-based; settings: in vivo
# [12] = target: Histone acetyltransferase KAT6B (Homo sapiens, UniProt Q8WYB5); experiment: Inhibition of human MYST4 incubated for 20 mins followed by 3H-Acetyl CoA addition and measured after 30 mins
# [13] = Observed clearance in CD1 mouse at 100 mg/kg, ip measured after 15 to 4320 mins by LC-MS/MS analysis; assay type: ADME, organism-based; settings: in vivo, time 15-4320 min; in short: as §1
# Mus musculus = experiment: In vivo inhibition of HAT-1 in NSG mouse xenografted with human A549 cells assessed as reduction in Histone H4 lysine 12 acetylation in tumor administered as single ip injection and measured after 24 hrs by immunofluorescence analysis; assay type: functional, organism-based; settings: dose 25-100 mg/kg
# In short: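 A549 tumours were established in NSG mice and given one i.p. dose of vehicle or drug. Tumours were harvested 24 h later and sections immunostained for H4K12Ac. Median nuclear fluorescence was taken from all nuclei in 2 images per group; one-way ANOVA.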
# [14] = Toxicity in mouse assessed as signs of distress at 500 mg/kg, ip administered as single dose; assay type: organism-based; settings: in vivo
# [15] = target: Histone acetyltransferase KAT2A (Homo sapiens) (UniProt Q92830); experiment: Inhibition of human GCN5 at 100 uM incubated for 20 mins followed by 3H-Acetyl CoA addition and measured after 30 mins; settings: time 50.0 min
# [16] = target: T1, HAT1/Rbap46 (Homo sapiens); experiment: Inhibition of C-terminal FLAG tagged full length human HAT1/Rbap46 transfected in HEK293F cells using histone H4 peptide as substrate and 4-pentynoyl-CoA as cofactor preincubated for 10 mins followed by 4-pentynoyl-CoA addition and measured after 1 hr by amplex red dye based fluorescence analysis relative to control; assay type: cell-based; set-up: concentration or dose not given beside the values; settings: time 70.0 min
# [17] = target: T1, HAT1/Rbap46 (Homo sapiens); experiment: Inhibition of C-terminal FLAG tagged full length human HAT1/Rbap46 transfected in HEK293F cells using histone H4 peptide as substrate and 4-pentynoyl-CoA as cofactor at 10 uM preincubated for 10 mins followed by 4-pentynoyl-CoA addition and measured after 1 to 4 hrs by amplex red dye based fluorescence analysis; assay type: cell-based; settings: time 70-250 min
# [18] = target: T1, HAT1/Rbap46 (Homo sapiens); experiment: Inhibition of C-terminal FLAG tagged full length human HAT1/Rbap46 transfected in HEK293F cells using histone H4 peptide as substrate and 4-pentynoyl-CoA as cofactor at 1 to 100 uM preincubated for 10 mins followed by 4-pentynoyl-CoA addition and measured after 1 hr by amplex red dye based fluorescence analysis relative to control; assay type: cell-based; settings: dose 1-100 µM, time 70.0 min
# HCC1806 [19] = experiment: Cytotoxicity against human HCC1806 cells assessed as inhibition of cell growth incubated for 48 hrs by celltiter blue analysis; assay type: functional, cell-based
# T1 sequence (O14929 2-419 partner limits assumed): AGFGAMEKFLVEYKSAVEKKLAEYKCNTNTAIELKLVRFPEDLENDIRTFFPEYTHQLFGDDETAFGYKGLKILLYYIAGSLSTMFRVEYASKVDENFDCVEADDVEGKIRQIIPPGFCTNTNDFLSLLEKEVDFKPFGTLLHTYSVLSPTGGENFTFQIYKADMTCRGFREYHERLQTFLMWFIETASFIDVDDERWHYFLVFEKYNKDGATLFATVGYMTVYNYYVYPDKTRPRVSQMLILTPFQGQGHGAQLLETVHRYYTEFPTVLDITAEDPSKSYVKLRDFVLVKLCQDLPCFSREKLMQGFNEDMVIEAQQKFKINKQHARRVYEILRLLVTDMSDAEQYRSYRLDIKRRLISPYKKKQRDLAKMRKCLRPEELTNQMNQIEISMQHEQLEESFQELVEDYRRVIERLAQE
# T1 sequence (Q16576 2-425 limits assumed): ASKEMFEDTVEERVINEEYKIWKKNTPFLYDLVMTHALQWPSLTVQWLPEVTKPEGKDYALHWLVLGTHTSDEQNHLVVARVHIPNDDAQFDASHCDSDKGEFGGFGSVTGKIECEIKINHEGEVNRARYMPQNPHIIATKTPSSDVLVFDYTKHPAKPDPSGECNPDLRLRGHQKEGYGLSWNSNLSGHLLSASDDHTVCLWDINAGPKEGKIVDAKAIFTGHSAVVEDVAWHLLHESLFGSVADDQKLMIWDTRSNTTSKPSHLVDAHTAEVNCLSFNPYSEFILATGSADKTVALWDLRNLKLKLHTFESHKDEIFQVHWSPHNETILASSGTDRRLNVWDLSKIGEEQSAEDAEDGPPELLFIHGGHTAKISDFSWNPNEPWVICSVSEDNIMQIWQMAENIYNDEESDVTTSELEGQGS
# Sequence of HAT1/Rbap46 (Q16576 whole entry): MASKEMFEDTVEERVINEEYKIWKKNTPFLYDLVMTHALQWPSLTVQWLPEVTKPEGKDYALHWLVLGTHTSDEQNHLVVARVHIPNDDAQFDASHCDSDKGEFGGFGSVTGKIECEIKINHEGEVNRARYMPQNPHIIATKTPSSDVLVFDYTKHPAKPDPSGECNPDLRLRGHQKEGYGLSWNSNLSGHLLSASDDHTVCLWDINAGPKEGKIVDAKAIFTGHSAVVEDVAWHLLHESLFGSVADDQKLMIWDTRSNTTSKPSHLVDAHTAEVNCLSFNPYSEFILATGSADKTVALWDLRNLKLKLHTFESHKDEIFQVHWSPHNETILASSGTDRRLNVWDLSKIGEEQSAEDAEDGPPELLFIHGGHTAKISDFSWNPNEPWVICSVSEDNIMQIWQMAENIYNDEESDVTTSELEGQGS
# Sequence of HAT1/Rbap46 (O14929 whole entry): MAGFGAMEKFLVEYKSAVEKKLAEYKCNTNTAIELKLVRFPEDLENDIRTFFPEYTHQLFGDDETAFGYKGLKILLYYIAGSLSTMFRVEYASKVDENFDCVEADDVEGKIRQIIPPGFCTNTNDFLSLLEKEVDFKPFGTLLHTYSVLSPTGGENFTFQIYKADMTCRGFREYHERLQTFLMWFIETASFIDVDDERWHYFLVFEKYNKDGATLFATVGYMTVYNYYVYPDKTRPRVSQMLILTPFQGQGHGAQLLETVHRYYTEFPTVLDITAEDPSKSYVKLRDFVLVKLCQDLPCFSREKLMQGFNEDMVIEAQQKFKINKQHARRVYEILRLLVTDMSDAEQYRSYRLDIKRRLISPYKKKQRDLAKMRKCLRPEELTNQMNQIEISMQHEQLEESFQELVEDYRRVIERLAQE
# Sequence of Histone acetyltransferase KAT2A (Homo sapiens) (Q92830 2-837 limits assumed): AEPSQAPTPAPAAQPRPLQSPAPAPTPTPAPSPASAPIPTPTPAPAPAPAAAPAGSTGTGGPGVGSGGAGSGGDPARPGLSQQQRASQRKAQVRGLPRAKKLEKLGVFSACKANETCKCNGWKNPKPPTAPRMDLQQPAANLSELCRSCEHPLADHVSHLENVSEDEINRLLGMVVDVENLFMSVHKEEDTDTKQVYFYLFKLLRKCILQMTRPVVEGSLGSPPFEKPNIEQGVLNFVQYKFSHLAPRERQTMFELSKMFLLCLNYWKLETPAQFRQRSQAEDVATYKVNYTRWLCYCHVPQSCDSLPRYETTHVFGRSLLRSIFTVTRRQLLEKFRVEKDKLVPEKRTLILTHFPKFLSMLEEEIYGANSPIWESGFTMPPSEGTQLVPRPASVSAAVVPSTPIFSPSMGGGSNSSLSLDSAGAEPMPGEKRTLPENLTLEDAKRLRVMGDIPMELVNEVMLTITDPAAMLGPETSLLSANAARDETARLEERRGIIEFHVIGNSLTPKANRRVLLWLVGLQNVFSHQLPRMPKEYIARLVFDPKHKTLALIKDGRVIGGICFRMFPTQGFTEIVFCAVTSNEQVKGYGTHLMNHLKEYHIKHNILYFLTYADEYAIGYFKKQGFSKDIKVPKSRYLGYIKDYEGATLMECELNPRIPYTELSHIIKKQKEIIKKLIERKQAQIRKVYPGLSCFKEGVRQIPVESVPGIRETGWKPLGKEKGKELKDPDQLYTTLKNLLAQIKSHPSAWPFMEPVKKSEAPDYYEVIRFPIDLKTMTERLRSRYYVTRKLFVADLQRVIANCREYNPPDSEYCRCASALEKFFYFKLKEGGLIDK
# Sequence of Histone acetyltransferase KAT5 (Q92993 whole entry): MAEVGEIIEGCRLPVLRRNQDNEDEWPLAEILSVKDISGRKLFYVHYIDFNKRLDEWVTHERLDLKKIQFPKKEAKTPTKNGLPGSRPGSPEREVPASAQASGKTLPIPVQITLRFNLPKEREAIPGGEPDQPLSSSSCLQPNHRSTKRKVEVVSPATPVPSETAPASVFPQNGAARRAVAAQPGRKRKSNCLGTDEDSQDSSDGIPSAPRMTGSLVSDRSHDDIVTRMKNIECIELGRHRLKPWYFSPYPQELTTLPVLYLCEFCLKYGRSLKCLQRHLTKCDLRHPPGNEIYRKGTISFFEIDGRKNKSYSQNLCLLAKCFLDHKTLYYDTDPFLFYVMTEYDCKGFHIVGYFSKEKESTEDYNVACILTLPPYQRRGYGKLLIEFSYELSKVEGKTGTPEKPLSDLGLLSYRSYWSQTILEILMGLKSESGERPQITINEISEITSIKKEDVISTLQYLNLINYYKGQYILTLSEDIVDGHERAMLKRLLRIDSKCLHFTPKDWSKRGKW
# Sequence of Histone acetyltransferase KAT2B (Homo sapiens) (Q92831 whole entry, looked up): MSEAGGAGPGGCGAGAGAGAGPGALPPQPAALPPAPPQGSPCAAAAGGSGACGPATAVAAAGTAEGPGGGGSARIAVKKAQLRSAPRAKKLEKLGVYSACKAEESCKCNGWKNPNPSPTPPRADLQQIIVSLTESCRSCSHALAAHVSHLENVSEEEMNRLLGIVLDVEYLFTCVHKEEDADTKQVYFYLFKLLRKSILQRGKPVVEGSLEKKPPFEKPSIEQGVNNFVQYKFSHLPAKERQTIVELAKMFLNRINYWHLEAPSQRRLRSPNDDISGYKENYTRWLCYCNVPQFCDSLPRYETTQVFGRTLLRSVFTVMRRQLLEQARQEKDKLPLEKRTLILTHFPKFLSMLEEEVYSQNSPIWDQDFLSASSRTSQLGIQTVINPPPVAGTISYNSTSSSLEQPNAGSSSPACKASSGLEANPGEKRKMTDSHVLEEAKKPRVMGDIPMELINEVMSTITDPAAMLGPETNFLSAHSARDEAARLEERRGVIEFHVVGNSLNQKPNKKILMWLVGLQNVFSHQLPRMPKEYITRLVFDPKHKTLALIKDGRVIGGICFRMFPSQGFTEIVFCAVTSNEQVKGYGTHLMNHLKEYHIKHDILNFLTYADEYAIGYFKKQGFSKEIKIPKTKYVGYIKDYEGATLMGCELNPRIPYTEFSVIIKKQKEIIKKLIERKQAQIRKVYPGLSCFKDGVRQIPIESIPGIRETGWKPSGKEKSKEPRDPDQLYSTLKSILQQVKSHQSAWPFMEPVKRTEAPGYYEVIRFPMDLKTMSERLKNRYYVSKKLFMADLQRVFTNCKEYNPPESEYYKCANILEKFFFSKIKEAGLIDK
compound,measurement,setting,value
CCc1cc2c(cc1Cl)nc1c(=O)[nH]c(=O)nc-1n2CCOCC1CCNCC1,inhibition,[1],60%
CCCC(=O)OC[C@@H](OC(=O)CCC)[C@@H](OC(=O)CCC)[C@H](Cn1c2nc(=O)[nH]c(=O)c-2nc2cc(C)c(C)cc21)OC(=O)CCC,IC50,HAT1/Rbap46,17 µM
CCc1cc2c(cc1Cl)nc1c(=O)[nH]c(=O)nc-1n2CCOc1ccc(C)cc1,inhibition,[1],20%
CCc1cc2c(cc1Cl)nc1c(=O)[nH]c(=O)nc-1n2CCOCc1cccc(C(F)(F)F)c1,inhibition,[1],23%
CCc1cc2c(cc1Cl)nc1c(=O)[nH]c(=O)nc-1n2CCOCC(C)C,inhibition,[2],inactive
same,EC50,HCC1806 [3],10.4 µM
same,IC50,[4],> 100 µM
same,AUC(0-t),[5],641 µM·h
same,inhibition,Homo sapiens,inactive
same,Tmax,[6],1 h
same,Activity,A549,Active
same,Vd/F,[7],13.6 L/kg
same,half-life,[8],25.4 h
same,Cmax,[9],2.05 µM
same,Cmax,[10],70.1 µM
same,Activity,[11],Non-Toxic
same,IC50,[12],> 100 µM
same,CL/F,[13],6.2 mL/min/kg
same,inhibition,Mus musculus,Dose-Dependent Effect
same,Activity,[14],Toxic
same,inhibition,[15],inactive
CCc1cc2c(cc1Cl)nc1c(=O)[nH]c(=O)nc-1n2CCOCC1CCCC1,inhibition,[1],47%
COC1=C(N)C(=O)c2nc(-c3nc(C(=O)O)c(C)c(-c4ccc(OC)c(OC)c4O)c3N)ccc2C1=O,inhibition,[16],66.3%
CCc1cc2c(cc1Cl)nc1c(=O)[nH]c(=O)nc-1n2CCOc1cccc(C(F)(F)F)c1,inhibition,[1],11%
CCc1cc2c(cc1Cl)nc1c(=O)[nH]c(=O)nc-1n2CCCOc1ccc(-c2ccccc2)cc1,inhibition,[1],8%
Oc1ccccc1C1=NC2c3ccccc3-c3ccccc3C2N1 (stereo not given),inhibition,[16],69%
CCc1cc2c(cc1Cl)nc1c(=O)[nH]c(=O)nc-1n2CC(C)(C)C,inhibition,[1],62%
CCc1cc2c(cc1Cl)nc1c(=O)[nH]c(=O)nc-1n2CCCc1ccc(Br)cc1,inhibition,[1],9%
CCc1cc2c(cc1Cl)nc1c(=O)[nH]c(=O)nc-1n2CCOC(C)=O,inhibition,[1],49%
CCc1cc2c(cc1Cl)nc1c(=O)[nH]c(=O)nc-1n2CCOc1ccc(-c2ccccc2)cc1,inhibition,[1],13%
CCc1cc2c(cc1Cl)nc1c(=O)[nH]c(=O)nc-1n2CCOc1cc(F)cc(F)c1,inhibition,[1],-1%
CCC(=O)Nc1cc2[nH]c3nc(=O)n(Cc4ccccc4)c(=O)c-3nc2cc1C,inhibition,[16],28%
CCc1cc2c(cc1Cl)nc1c(=O)[nH]c(=O)nc-1n2CCCOc1cccc(C(F)(F)F)c1,inhibition,[1],19%
O=c1nc2n(CC(O)C(O)C(O)C(O)CO)c3cc(Cl)c(Cl)cc3nc-2c(=O)[nH]1 (stereo not given),inhibition,[1],31%
same,inhibition,[16],46%
same,IC50,HAT1/Rbap46,62.6 µM
CC(=O)N[C@@H](CCCCNC(=O)SCCNC(=O)CCNC(=O)[C@H](O)C(C)(C)COP(=O)(O)OP(=O)(O)OC[C@H]1O[C@@H](n2cnc3c(N)ncnc32)[C@H](O)[C@@H]1OP(=O)(O)O)C(N)=O,inhibition,[17],inactive
CCc1cc2c(cc1Cl)nc1c(=O)[nH]c(=O)nc-1n2CCCc1cc(F)cc(F)c1,inhibition,[1],15%
CCc1cc2c(cc1Cl)nc1c(=O)[nH]c(=O)nc-1n2CCOCc1ccc(C#N)cc1,inhibition,[1],26%
Cc1cc2nc3c(=O)[nH]c(=O)nc-3n(C[C@H](O)[C@H](O)[C@H](O)COP(=O)(O)O)c2cc1C,inhibition,[18],inactive
O=C(O)Cc1ccc(/N=N/c2c(O)c(C(=O)O)cc3ccccc23)cc1,inhibition,[16],72.2%
CCc1cc2c(cc1Cl)nc1c(=O)[nH]c(=O)nc-1n2CCOCc1cccc(Br)c1,inhibition,[1],17%
CCc1cc2c(cc1Cl)nc1c(=O)[nH]c(=O)nc-1n2CCCOc1ccc(C#N)cc1,inhibition,[1],25%
Cc1cc2nc3[nH]c(=O)[nH]c(=O)c3nc2cc1C,inhibition,[1],7%
same,inhibition,[18],inactive
CCc1cc2c(cc1Cl)nc1c(=O)[nH]c(=O)nc-1n2CCOCC(C)(C)C,inhibition,[1],40%
CC(=O)Nc1cc2[nH]c3nc(=O)n(CC4CCCCC4)c(=O)c-3nc2cc1C,inhibition,[16],25%
CCc1cc2nc3c(=O)[nH]c(=O)nc-3n(C[C@H](O)[C@H](O)[C@H](O)CO)c2cc1Cl,inhibition,[1],61%
same,inhibition,[16],64%
CC(=O)OCCn1c2nc(=O)[nH]c(=O)c-2nc2cc(C)c(C)cc21,inhibition,[16],51%
Cc1cc2nc3c(=O)[nH]c(=O)nc-3n(C[C@H](O)[C@H](O)[C@H](O)CO)c2cc1N(C)C,inhibition,[1],7%
same,inhibition,HCC1806 [19],Active
Cc1cc2cc3c(=O)[nH]c(=O)cc-3n(CC(O)C(O)C(O)CO)c2cc1C (stereo not given),inhibition,[16],66.4%
CCc1cc2c(cc1Cl)nc1c(=O)[nH]c(=O)nc-1n2CCO,inhibition,[1],54%
CCc1cc2c(cc1Cl)nc1c(=O)[nH]c(=O)nc-1n2CCOc1ccccn1,inhibition,[1],55%
CC(=O)Nc1cc2[nH]c3nc(=O)n(Cc4ccccc4)c(=O)c-3nc2cc1C,inhibition,[16],32%
CCc1cc2c(cc1Cl)nc1c(=O)[nH]c(=O)nc-1n2CCOCc1ccc(-c2ccccc2)cc1,inhibition,[1],17%
CCc1cc2c(cc1Cl)nc1c(=O)[nH]c(=O)nc-1n2CCOCc1ccccc1,inhibition,[1],49%
O=c1nc2n(CCN(CO)CO)c3cc(Cl)c(Cl)cc3nc-2c(=O)[nH]1,inhibition,[1],17%
same,inhibition,[16],37%
CCc1cc2c(cc1Cl)nc1c(=O)[nH]c(=O)nc-1n2CCOc1ccc(F)cc1,inhibition,[1],1%
CCc1cc2c(cc1Cl)nc1c(=O)[nH]c(=O)nc-1n2CCOCc1cccc(F)c1,inhibition,[1],24%
CCc1cc2c(cc1Cl)nc1c(=O)[nH]c(=O)nc-1n2C[C@H](O)[C@H](O)[C@H](O)CO,inhibition,[1],40%
same,inhibition,[16],59%
O=C1CN2Cc3c(ccc(Cl)c3Cl)N=C2N1,inhibition,[1],-5%
CCc1cc2c(cc1Cl)nc1c(=O)[nH]c(=O)nc-1n2CCOc1cccc(F)c1,inhibition,[1],17%
CCc1cc2c(cc1Cl)nc1c(=O)[nH]c(=O)nc-1n2CCCOc1ccc(C)cc1,inhibition,[1],12%
CCc1cc2c(cc1Cl)nc1c(=O)[nH]c(=O)nc-1n2CCOc1ccc(Br)cc1,inhibition,[1],8%
CCc1cc2c(cc1Cl)nc1c(=O)[nH]c(=O)nc-1n2CCOCC1CCN(C(=O)OC(C)(C)C)CC1,inhibition,[1],50%
NC(=S)c1cn([C@@H]2O[C@H](CO)[C@@H](O)[C@H]2O)c2ncnc(N)c12,inhibition,[16],72.2%
